Source: PubChem BioAssay (Johns Hopkins Ion Channel Center)
Shown are actives, neighbours in structure and some others; about 2.9% of the full set was active somewhere.
TRPC6 inh – blocks the mouse TRPC6 cation channel | B-score at 10 µM | Q61143 | actives 1.1% (n = 310,000) | HEK293-TRPC6, membrane potential dye, ACh-evoked depolarization; hits give low values | AID 2553;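 active = B-score under library mean minus 3 SD, initial fluorescence not abnormally high, positive integrated signal ratio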;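 also: B-score derived from integrated fluorescence ratio over the kinetic read; more negative B-score means stronger inhibition of depolarization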
TRPC4 block – inhibitors of mouse TRPC4 channel. actives 0.39% (n = 300,000). HEK293 TRPC4beta/mu-opioid, DAMGO-evoked Fluo4 calcium flux; hits give low values. B-score at 10 µM. AID 2247;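 active = B-score over 3 SD under the library average, no early fluorescence shift, positive overall ratio signal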
Target sequence (Q9QUQ5 whole entry, looked up): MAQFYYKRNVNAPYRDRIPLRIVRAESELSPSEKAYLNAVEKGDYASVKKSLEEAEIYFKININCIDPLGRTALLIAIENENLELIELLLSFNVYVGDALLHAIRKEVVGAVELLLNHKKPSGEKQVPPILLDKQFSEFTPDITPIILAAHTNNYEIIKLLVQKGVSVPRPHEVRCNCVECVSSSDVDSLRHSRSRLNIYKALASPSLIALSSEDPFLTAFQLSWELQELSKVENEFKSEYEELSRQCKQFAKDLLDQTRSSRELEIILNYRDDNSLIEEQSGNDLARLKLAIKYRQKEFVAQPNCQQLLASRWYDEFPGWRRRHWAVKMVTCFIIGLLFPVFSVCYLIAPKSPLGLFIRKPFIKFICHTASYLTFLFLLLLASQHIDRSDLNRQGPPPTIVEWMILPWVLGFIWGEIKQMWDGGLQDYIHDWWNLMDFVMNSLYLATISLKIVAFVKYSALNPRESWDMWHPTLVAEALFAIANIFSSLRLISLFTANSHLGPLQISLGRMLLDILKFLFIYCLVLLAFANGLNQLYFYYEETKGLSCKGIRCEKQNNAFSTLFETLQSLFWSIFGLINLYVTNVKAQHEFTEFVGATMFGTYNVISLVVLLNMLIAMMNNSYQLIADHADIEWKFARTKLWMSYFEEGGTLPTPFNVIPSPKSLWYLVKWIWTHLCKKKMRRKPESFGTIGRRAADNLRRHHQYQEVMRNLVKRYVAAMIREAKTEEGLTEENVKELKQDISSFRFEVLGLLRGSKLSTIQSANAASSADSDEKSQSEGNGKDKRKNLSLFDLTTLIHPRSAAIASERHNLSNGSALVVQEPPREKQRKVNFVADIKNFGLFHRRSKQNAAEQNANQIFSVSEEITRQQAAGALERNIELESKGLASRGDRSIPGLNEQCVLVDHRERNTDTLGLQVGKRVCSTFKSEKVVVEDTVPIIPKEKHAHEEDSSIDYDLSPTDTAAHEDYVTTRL
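Material: HEK293 cells with stable TRPC4beta plus mu-opioid receptor expression / Probe or stimulus: DAMGO in two steps, submaximal then maximal / Compound: single concentration per test compound / Technique: kinetic Fluo4 fluorescence imaging of calcium influx / Read-out: per-well B score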
TRPC6 activator – mouse TRPC6 channel activation | B-score at 10 µM | HEK293-TRPC6 membrane potential dye fluorescence; hits give high values | actives 0.13% (n = 310,000) | Q61143 | AID 2550;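 active = B-score of the integrated fluorescence ratio above library mean plus 3 SD, and starting fluorescence ratio within library mean plus 5 SD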;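 also: higher score means more depolarization so channel activation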
TRPC4 PAM – allosterically enhances the mouse TRPC4 cation channel; Q9QUQ5; HEK293 TRPC4beta/mu-opioid, DAMGO EC20, Fluo-4 Ca2+ flux; hits give high values; B-score at 10 µM; actives 0.42% (n = 310,000);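 active = B-score of calcium response area above 5 SD of library B-scores, with initial fluorescence ratio within 5 SD of library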;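 also: B-score of integrated fluorescence ratio over time as area under calcium response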
TRPC4 act – activators of mouse TRPC4 channel; Q9QUQ5; HEK293 TRPC4beta/mu-opioid, Fluo4 calcium fluorescence; hits give high values; B-score at 10 µM; actives 0.49% (n = 310,000);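 active = B-score above 5 SD of library B-scores, and initial fluorescence ratio not above library mean plus 5 SD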;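 also: positive B-score marks a calcium rise read as TRPC4 activation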
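System – HEK293 cells stably co-expressing mouse TRPC4beta and mu-opioid receptor · Signal – Fluo4 calcium-sensitive dye fluorescence, kinetic, 1 Hz baseline · Benchmarks – buffer (low) and maximal DAMGO (high) · Read-out – B score of integrated fluorescence ratio per well · Incubation – dye loading 45 min room temperature, 110 s kinetic read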
Kir21 inh – inhibitors of mouse Kir2.1 inward-rectifier potassium channel. P35561. HEK293-Kir2.1, FluxOR thallium flux fluorescence; hits give low values. B-score at 10 µM. actives 0.85% (n = 310,000);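 active = fluorescence ratio B-score at or below minus 3 SD of library scores, with starting-brightness B-score within 2 SD, cut at about -4.2 in these data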;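 also: channel flux triggered by added potassium and thallium sulfate stimulus; B-score of peak minus minimum fluorescence over baseline after thallium stimulus; more negative B-score means stronger Kir2.1 block with less thallium influx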
* = called active by the depositor.

COc1ccc(C(=O)NC2CCN(CC(=O)NC3CCCCC3)CC2)cc1 was read as TRPC6 inh inactive, TRPC4 block -6*, TRPC6 activator inactive, TRPC4 PAM inactive, TRPC4 act inactive and Kir21 inh 1.5.
Screening CN(C)c1ccc(CN(C(=O)c2ccccc2Br)C2CCS(=O)(=O)C2)cc1 (configuration not stated) returned TRPC6 inh inactive, TRPC4 block inactive, TRPC6 activator inactive, TRPC4 PAM inactive, TRPC4 act inactive and Kir21 inh 0.64.
COc1ccc(NC(=O)NCCCN2CCC(Cc3ccccc3)CC2)cc1 was read as TRPC6 inh inactive, TRPC4 block inactive, TRPC6 activator inactive, TRPC4 PAM inactive, TRPC4 act inactive and Kir21 inh -2.8.
CCOc1cccc(OCCCCn2ccnc2)c1 was read as TRPC6 inh inactive, TRPC4 block inactive, TRPC6 activator inactive, TRPC4 PAM inactive, TRPC4 act 43* and Kir21 inh -0.54.
Screening Cc1ccc(N2CCN(c3ccc(NCc4nc5ccccc5n4C)cc3)CC2)cc1 returned TRPC6 inh inactive, TRPC4 block inactive, TRPC6 activator inactive, TRPC4 PAM inactive, TRPC4 act 122* and Kir21 inh 0.96.
CC1=CC(C)(C)n2c(O)c(N=N)c3cc(C)cc1c32 was read as TRPC6 inh inactive, TRPC4 block inactive, TRPC6 activator inactive, TRPC4 PAM inactive, TRPC4 act inactive and Kir21 inh -8.7*.
For OCC1(CCCc2ccccc2)CCN(Cc2cc(F)ccc2F)CC1 the results were TRPC6 inh inactive, TRPC4 block -7*, TRPC6 activator inactive, TRPC4 PAM inactive, TRPC4 act inactive and Kir21 inh -4.4*.
C#CCNC(=O)C1=C[C@H](c2ccc(C#C)cc2)C[C@H](OCc2ccc(CO)cc2)O1 was read as TRPC6 inh inactive, TRPC4 block inactive, TRPC6 activator inactive, TRPC4 PAM inactive, TRPC4 act inactive and Kir21 inh -2.3.
Cn1c(=N)n(CC(=O)c2ccc(Br)cc2)c2ccccc21 was read as TRPC6 inh inactive, TRPC4 block inactive, TRPC6 activator inactive, TRPC4 PAM inactive, TRPC4 act inactive and Kir21 inh -0.38.
Screening CCCCN(CC)CCCNC(=O)c1ccc2c(c1)N(CC)C(=O)c1ccccc1S2(=O)=O returned TRPC6 inh inactive, TRPC4 block inactive, TRPC6 activator inactive, TRPC4 PAM 14*, TRPC4 act inactive and Kir21 inh 1.4.
Screening O=C(COC(=O)c1cc(=O)c2ccccc2o1)NC1CCCC1 returned TRPC6 inh inactive, TRPC4 block inactive, TRPC6 activator inactive, TRPC4 PAM inactive, TRPC4 act inactive and Kir21 inh -0.36.
Screening Cc1onc(-c2ccccc2)c1C(=O)NC(=S)NNC(=O)c1ccco1 returned TRPC6 inh inactive, TRPC4 block inactive, TRPC6 activator inactive, TRPC4 PAM inactive, TRPC4 act 84* and Kir21 inh 1.3.
Screening O=C(NCCc1ccccc1)c1nc(-c2cccs2)no1 returned TRPC6 inh inactive, TRPC4 block inactive, TRPC6 activator inactive, TRPC4 PAM inactive, TRPC4 act inactive and Kir21 inh 0.43.
CCOC(=O)N1CCN(c2c(NCCCN(CC)CC)c(=O)c2=O)CC1 was read as TRPC6 inh inactive, TRPC4 block inactive, TRPC6 activator inactive, TRPC4 PAM inactive, TRPC4 act inactive and Kir21 inh 0.49.
For Cc1ccc(C2=NN(C(=O)CCCC(=O)O)C(c3ccc4c(c3)OCO4)C2)cc1 (configuration not stated) the results were TRPC6 inh inactive, TRPC4 block inactive, TRPC6 activator inactive, TRPC4 PAM inactive, TRPC4 act inactive and Kir21 inh 0.9.
Cc1nc(Nc2ccccc2)sc1C(=O)c1ccc(F)cc1 was read as TRPC6 inh inactive, TRPC4 block inactive, TRPC6 activator inactive, TRPC4 PAM 11*, TRPC4 act inactive and Kir21 inh -0.42.
